Test results taken from the RNAGym collection of RNA variant scans (doi:10.1126/science.aae0568).
This sample holds only a part of the variants without activity.

B1: tRNA (parent)
chain: GUUCCGUUGGCGUAAUGGUAACGCGUCUCCCUCCUAAGGAGAAGACUGCGGGUUCGAGUCCCGUACGGAACG

Variants of: B1
Assay: yeast fitness relative to wild type (ratio to wild type); higher = fitter; tRNA-Arg(CCU), competitive growth, 37 C, YPD
Method in brief: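 Gene amplicons from the start population and from each of six end populations were read by 100-nucleotide paired-end sequencing. Those end populations came from pooled Saccharomyces cerevisiae strains carrying tRNA-Arg(CCU) gene variants at the native locus, competed in YPD at 37°C for 24 hours. Fitness relative to wild type was worked out from changes in genotype frequencies. Genotypes needed ≥ 100 starting reads, and estimates < 0.5 were set to 0.5.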

Row | Variant | yeast fitness
1 | G9A G10A C31G G44A | ≤ 0.5
2 | G9A G10A C60U A69C | 0.618
3 | G9A G10A C34U C66U | ≤ 0.5
4 | G9A C22G U35C A70G | ≤ 0.5
5 | G9A C22U G48A C60G A65C | ≤ 0.5
6 | G9A C22G C31U C61A A65C C66A | ≤ 0.5
7 | G9A G18A C24U A57C | ≤ 0.5
8 | G9A G48A A70U | 1.25
9 | G9A C22A U47G C55A U64C G67A | ≤ 0.5
10 | G9A G12U A14U | ≤ 0.5
11 | G9A C29A | 0.735
12 | G9A C29G | 0.555
13 | G9A C29A C34A G67C | ≤ 0.5
14 | G9A C31A | 0.862
15 | G9A C31U | 0.982
16 | G9A C31G C49G G51C | ≤ 0.5
17 | G9A G39C C62G U64C | 0.568
18 | G9A C33U A36U | 0.536
19 | G9A C31U C60U C62U | ≤ 0.5
20 | G9A C24U G38C G56C | ≤ 0.5
21 | G9A C11U U47G C62G A69C | ≤ 0.5
22 | G9A G10A | 0.577
23 | G9A C29A G48A | ≤ 0.5
24 | G9A C31G G56C C66A | ≤ 0.5

Row | Variant | yeast fitness
25 | G9A C11U C55G | 0.601
26 | G9A G25C U26G C46G A70U | ≤ 0.5
27 | G9A A69C A70C | 1.04
28 | G9A C34G A65U | ≤ 0.5
29 | G9A C27G A40G G68A | ≤ 0.5
30 | G9A A65G | 0.881
31 | G9A C11G A57U | ≤ 0.5
32 | G9A C11A A14C U16A C31A C61U | ≤ 0.5
33 | G9A C11A G44A C46A | ≤ 0.5
34 | G9A G10A A21G A57G C66U | ≤ 0.5
35 | G9A C55G | 0.549
36 | G9A C55A | 0.707
37 | G9A C55U | 0.65
38 | G9A C11G G68A | ≤ 0.5
39 | G9A C24U G25C C30G G50C G56A C66U | ≤ 0.5
40 | G9A C34G C61U C66U | ≤ 0.5
41 | G9A G51A | 0.919
42 | G9A C66G G68C | 0.571
43 | G9A C22U U53G | 0.555
44 | G9A G10C C11U U16G G41A A70G | ≤ 0.5
45 | G9A A43C A69U A70C | 0.782
46 | G9A G56U G58A | 0.563
47 | G9A C62A | 0.842
48 | G9A A69C | 1.05

Row | Variant | yeast fitness
49 | G9A C33U C49G | ≤ 0.5
50 | G9A C34U C46A C62U C66U | ≤ 0.5
51 | G9A C55U A70G | 0.536
52 | G9A C55U A70U | 0.623
53 | G9A C22G C31U | 0.683
54 | G9A G50C C62G C66U | 0.687
55 | G9A C11U A42U U47C G51A A70C | ≤ 0.5
56 | G9A A57U C66U | 0.548
57 | G9A G25C U26A C30U | ≤ 0.5
58 | G9A C31U C60G C61U G63A | ≤ 0.5
59 | G9A U13A U47A C60A | ≤ 0.5
60 | G9A A45U G50A G58C | 0.975
61 | G9A G12A C27G | ≤ 0.5
62 | G9A C31A G50C | 0.604
63 | G9A G50C A69U | 0.752
64 | G9A C34U A36G C49G C62A A65C | ≤ 0.5
65 | G9A A43G G63A | ≤ 0.5
66 | G9A G25A C49U | 0.773
67 | G9A G25A | 0.978
68 | G9A G58U A70G | 0.984
69 | G9A C31U A43U | 0.697
70 | G9A C11G A40U G56A | ≤ 0.5
71 | G9A G23U A42C | ≤ 0.5
72 | G9A C24U G58C G67C | ≤ 0.5

Row | Variant | yeast fitness
73 | G9A C11G C24G U32A | ≤ 0.5
74 | G9A C24U U53A C66U | 0.529
75 | G9A G41C | 0.899
76 | G9A G12C G17A C22G C30U C34G U59G | ≤ 0.5
77 | G9A G10C A20G G25C C33U | ≤ 0.5
78 | G9A C27G A40G | 0.53
79 | G9A G12A | 0.927
80 | G9A G12C | 0.943
81 | G9A G17C C29G C49G | ≤ 0.5
82 | G9A C31G G56C | 0.753
83 | G9A C22G G67A | 0.648
84 | G9A G48C G52A | ≤ 0.5
85 | G9A C31A C33A | ≤ 0.5
86 | G9A C30U G52A | ≤ 0.5
87 | G9A C34U C46A C61A C62U | ≤ 0.5
88 | G9A C31A G56A G67A | ≤ 0.5
89 | G9A C29U C31U A42U | 0.615
90 | G9A G10A C46G | ≤ 0.5
91 | G9A C22A A65G | 0.617
92 | G9A G12C C22U | 0.591
93 | G9A G12U A14U C31G A69U | ≤ 0.5
94 | G9A C11A C30A A42C G67C | ≤ 0.5
95 | G9A C30U C49U U64A | ≤ 0.5
96 | G9A C11U A69C | 0.787

Row | Variant | yeast fitness
97 | G9A C29A G50A | 0.62
98 | G9A C29U A43G G68U | 0.527
99 | G9A U13C C29G | ≤ 0.5
100 | G9A G56A G67A | 0.632
101 | G9A C31U C55U | 0.694
102 | G9A C49U A65U | 0.651
103 | G9A C22U A43G U64A | ≤ 0.5
104 | G9A G48A G63A A69U | 0.764
105 | G9A G44A | 0.983
106 | G9A C30G G58C | ≤ 0.5
107 | G9A G12C U13A G25A C30G C66U | ≤ 0.5
108 | G9A G12C U13A G25A C30G C66A | ≤ 0.5
109 | G9A G25C C30U | 0.679
110 | G9A C22U C30A C49A C55A C61A C62U C66U | ≤ 0.5
111 | G9A C11A C34G A36G A65C | ≤ 0.5
112 | G9A G10A C31G G52A C60U | ≤ 0.5
113 | G9A C27G A43G C66G | 0.717
114 | G9A C30A G38A A42C C61U | ≤ 0.5
115 | G9A G48A A69U | 1.07
116 | G9A G48A A69C | 0.87
117 | G9A G56C C61U | 0.603
118 | G9A C22G U54C | 0.589
119 | G9A G48C A70C | 1.08
120 | G9A C31A C46A A57G | ≤ 0.5

Row | Variant | yeast fitness
121 | G9A G58A G67A | 0.959
122 | G9A C11A | 0.604
123 | G9A C11U | 0.928
124 | G9A C11G | 0.583
125 | G9A A45C C46G A57U | ≤ 0.5
126 | G9A C31A A65C | 0.871
127 | G9A C31A A65U | ≤ 0.5
128 | G9A A57U | 0.672
129 | G9A C30G A70U | 0.57
130 | G9A A70C | 1.06
131 | G9A A70U | 0.875
132 | G9A A45G G68C | 0.543
133 | G9A G23C U64A | ≤ 0.5
134 | G9A C60U | 0.742
135 | G9A A43G U59A | 0.535
136 | G9A G17C G56C | 0.589
137 | G9A C30U C33A A36U C49U | ≤ 0.5
138 | G9A C24U U32A | 0.564
139 | G9A C46A C61A | 0.53
140 | G9A G39A A45G G50A A69U | 0.548
141 | G9A C24U C30G C34A C49G | ≤ 0.5
142 | G9A C34U U59C A65C A69G | ≤ 0.5
143 | G9A G12A C30G U32C G50A | 0.554
144 | G9A G18A G25C C30U | ≤ 0.5

Row | Variant | yeast fitness
145 | G9A U13C C29G A69U | 0.53
146 | G9A C30U G68C | ≤ 0.5
147 | G9A C27U C46G | 0.708
148 | G9A C11U C29A | 0.506
149 | G9A C22A U47G C55A | ≤ 0.5
150 | G9A G10A C31G | ≤ 0.5
151 | G9A C24U A40U A57U | 0.514
152 | G9A C24G C34G C61U | ≤ 0.5
153 | G9A G17C A20U U54A C61U | ≤ 0.5
154 | G9A C11G C33U A36G C55G | ≤ 0.5
155 | G9A C11G U19C | 0.536
156 | G9A C22U C60G A65C | 0.648
157 | G9A G17C G52A C55A | ≤ 0.5
158 | G9A G10A G25A C31G G52A C61U | ≤ 0.5
159 | G9A G68C | 0.857
160 | G9A C11G U54C C55G G63C G67C | ≤ 0.5
161 | G9A C46U C66U | 1.04
162 | G9A G23A C27A G67C | ≤ 0.5
163 | G9A C11G C24G U32G G52C | ≤ 0.5
164 | G9A G38C G41C U54A | ≤ 0.5
165 | G9A G10C G25C C33U | ≤ 0.5
166 | G9A G17C | 0.668
167 | G9A A45U | 0.86
